Measurements taken from ChEMBL document CHEMBL1143879, “Identification of novel series of human CCR1 antagonists” (Bioorg Med Chem Lett, 2008).

Tests used:
[1] = target: T1, C-C chemokine receptor type 1 (Homo sapiens, UniProt P32246); test: Displacement of [125I]MIP1-alpha from human CCR1 receptor expressed in THP1 cells; format: cell-based, THP-1
T1 sequence (P32246 whole entry): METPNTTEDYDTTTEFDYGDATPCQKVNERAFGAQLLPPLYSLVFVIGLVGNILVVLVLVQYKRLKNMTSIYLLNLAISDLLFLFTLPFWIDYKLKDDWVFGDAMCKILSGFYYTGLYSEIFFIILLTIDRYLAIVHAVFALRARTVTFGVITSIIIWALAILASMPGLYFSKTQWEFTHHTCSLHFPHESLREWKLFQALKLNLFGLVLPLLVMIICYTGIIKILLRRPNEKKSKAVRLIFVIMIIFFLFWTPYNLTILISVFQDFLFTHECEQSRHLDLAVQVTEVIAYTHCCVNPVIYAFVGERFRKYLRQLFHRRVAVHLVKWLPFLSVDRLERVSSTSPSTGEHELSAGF
How it was run: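 THP-1 cells expressing CCR1, washed in PBS, at 5 × 10⁶/ml with compound or vehicle and 50 pM human [¹²⁵I]MIP-1α. Binding buffer: 50 mM Hepes pH 7.4, 5 mM MgCl₂, 1 mM CaCl₂, 0.5% BSA. Incubated 90 min at room temperature, then filtered on PEI-coated glass fibre and washed with buffer plus 0.5 M NaCl. Bound counts by scintillation. IC50, mean of triplicates in one experiment.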

[2] = target: T1, C-C chemokine receptor type 1; test: Antagonist activity at human CCR1 receptor expressed in THP1 cells assessed as human MIP-1-alpha-stimulated intracellular calcium level by FLIPR assay; format: functional, cell-based, THP-1
How it was run: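 THP-1 cells in RPMI-1640 at 2 × 10⁶/ml, mixed 1:1 with calcium dye buffer, loaded 30 min at 37 °C with 2.5 mM probenecid. Cells spun down, resuspended in RPMI-1640 with 0.1% BSA and plated at 1.5 × 10⁵/well with or without compound. Stimulated with 5 nM human MIP-1α; intracellular Ca²⁺ change read by FLIPR. IC50, mean of at least two independent experiments.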

[3] = Selectivity for human CCR1 receptor over CCR4 receptor
THP-1 = test: Inhibition of CCL3-induced chemotaxis in human THP1 cells after 2 hrs; format: functional, cell-based; conditions: THP-1, 2 h
How it was run: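 Calcein-labelled THP-1 cells washed in RPMI-1640 and resuspended at 5 × 10⁶/ml. Preincubated 30 min at 37 °C with compound or DMSO, then placed above a 5 µm polycarbonate filter in a Boyden chamber. The lower wells held 0.5 nM human MIP-1α with or without compound. Chamber incubated 2 h at 37 °C.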

IC50 [1] [nM] | IC50 [2] [nM] | Selectivity ratio [3] | IC50 (THP-1) [nM] | Structure (SMILES)
1270 | 1240 | > 100 |  | O=S(=O)(c1ccccc1)N1CCC(N2CCC(O)(c3ccc(Cl)cc3)CC2)CC1
240 | 230 | > 100 | 296 | O=S(=O)(NCCCN1CCC(O)(c2ccc(Cl)cc2)CC1)c1ccccc1-c1cccs1
90 | 90 | > 100 | 42 | O=S(=O)(c1ccccc1Br)N1CCC(N2CCC(O)(c3ccc(Cl)cc3)CC2)CC1
